Source: PubChem BioAssay
STAT1 blocker – reduces IFN-gamma driven STAT1 reporter signal | inhibition, % at 5.5 µM | 200,000 tested, 0.35% active | NIH 3T3 STAT1-luciferase reporter, luminescence;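 active = inhibition above a set limit, the mean inhibition across all tested compounds plus 3 SD, cut at about 34% in these data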;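 also: 0% = IFN-gamma with DMSO and 100% = IFN-gamma with 300 µM nifuroxazide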
STAT3 inh-1 – STAT3 signaling inhibition | U3A cells, IL-6 STAT3-luciferase reporter, luminescence; host cell line lacks STAT1 | inhibition, % at 5.5 µM | 190,000 tested, 0.89% active | AID 862;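 active = inhibition above the mean inhibition across all screened compounds plus 3 SD, cut at about 44% in these data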;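 also: 0% = DMSO only wells and 100% = 100 µM nifuroxazide control wells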
STAT3 act-1 – activators of IL-6 induced STAT3 signaling; U3A cells, IL-6 STAT3-luciferase reporter, luminescence; 100% = signal with IL-6 EC80 alone; activation (% of control), % at 5.6 µM; 190,000 tested, 0.91% active;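 active = activation above the screen-wide mean of compound activation plus 3 SD, cut at about 130% in these data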;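 also: 0% = background luminescence of wells with medium and substrate only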
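Material: human STAT1-deficient U3A cells with stable STAT3-luciferase reporter / Probe or stimulus: IL-6 stimulus at 33 ng/mL final / Schedule: 1 h compound pre-exposure, 6 h IL-6 stimulation, 37 °C / Technique: luminescence / Read-out basis: percent of IL-6-only median luminescence / Control set: IL-6-only high control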
PERK inhibitor – human PERK inhibition, primary cell-based screen | Q9NZJ5 | inhibition, % at 5.6 µM | 220,000 tested, 0.17% active | CHO PERK-DD fusion, SEAP luminescence translation reporter | AID 1416;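 active = inhibition above the mean inhibition of all tested compounds plus 3 SD, set separately per screening campaign, cut at about 2.9% in these data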;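 also: PERK kinase domain activated by AP20187 dimerizer at 100 nM; 0% = DMSO with dimerizer and 100% = rapamycin at 8.4 µM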
Target sequence (Q9NZJ5 whole entry, looked up, the tested form may be a part): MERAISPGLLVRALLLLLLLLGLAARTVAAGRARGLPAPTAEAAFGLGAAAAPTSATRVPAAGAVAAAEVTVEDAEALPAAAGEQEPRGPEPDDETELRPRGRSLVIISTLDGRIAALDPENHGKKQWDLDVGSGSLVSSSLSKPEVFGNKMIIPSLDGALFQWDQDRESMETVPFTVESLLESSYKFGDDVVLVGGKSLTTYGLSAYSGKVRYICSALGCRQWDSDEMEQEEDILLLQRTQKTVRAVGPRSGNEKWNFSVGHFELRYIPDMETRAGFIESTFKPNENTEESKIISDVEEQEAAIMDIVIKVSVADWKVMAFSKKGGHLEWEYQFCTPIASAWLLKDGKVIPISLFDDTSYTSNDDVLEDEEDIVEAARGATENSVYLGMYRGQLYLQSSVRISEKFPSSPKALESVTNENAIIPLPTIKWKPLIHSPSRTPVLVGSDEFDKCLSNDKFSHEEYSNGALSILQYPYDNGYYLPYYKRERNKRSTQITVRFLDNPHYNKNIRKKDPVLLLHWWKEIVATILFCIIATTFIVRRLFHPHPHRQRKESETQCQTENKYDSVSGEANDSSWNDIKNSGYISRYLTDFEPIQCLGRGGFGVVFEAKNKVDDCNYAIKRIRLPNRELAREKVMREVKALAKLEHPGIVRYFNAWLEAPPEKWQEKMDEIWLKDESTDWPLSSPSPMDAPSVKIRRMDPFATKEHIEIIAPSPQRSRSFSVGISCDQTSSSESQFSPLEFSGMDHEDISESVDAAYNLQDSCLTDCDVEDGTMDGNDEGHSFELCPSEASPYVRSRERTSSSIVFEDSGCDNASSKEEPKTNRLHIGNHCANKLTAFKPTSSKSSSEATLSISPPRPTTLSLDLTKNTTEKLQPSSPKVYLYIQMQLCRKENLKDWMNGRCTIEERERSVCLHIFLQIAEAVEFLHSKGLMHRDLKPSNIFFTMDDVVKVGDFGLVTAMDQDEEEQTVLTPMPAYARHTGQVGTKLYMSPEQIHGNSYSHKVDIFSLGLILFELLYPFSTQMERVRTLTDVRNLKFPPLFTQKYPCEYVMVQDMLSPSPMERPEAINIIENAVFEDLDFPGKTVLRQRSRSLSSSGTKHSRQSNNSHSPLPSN
STAT3 inh-2 – STAT3 inhibition, confirmation assay. 1,200 tested, 45% active. inhibition, % at 5.7 µM. shares compounds with STAT3 inh-1. AID 1265. U3A cells, IL-6 STAT3 luciferase reporter, luminescence; cell line lacks STAT1;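 active = inhibition above the hit cutoff computed for the primary STAT3 screen, cut at about 44% in these data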;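 also: 0% = IL-6 plus DMSO and 100% = IL-6 plus nifuroxazide control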
NFkB inh 2 – inhibits NF-kappaB, counter-screen to STAT3 inhibitors. shares compounds with STAT3 inh-1. HEK293T NF-kB luciferase reporter, TNF-alpha induced. inhibition, % at 5.7 µM. 1,200 tested, 36% active. AID 1308;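 active = inhibition above the mean of solvent-only control wells plus 3 SD, cutoff set per campaign, cut at about 13% in these data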;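 also: 0% = TNF-alpha with DMSO and 100% = TNF-alpha with MG high control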
STAT1 inh 2 – counter-screen for STAT3 inhibitors: STAT1 inhibition; NIH 3T3 STAT1-luciferase reporter, IFN-gamma induced, luminescence; shares compounds with STAT3 inh-1; AID 1317; 1,200 tested, 27% active; inhibition, % at 5.7 µM;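 active = inhibition above the mean plus 3 SD of solvent-only control wells, limit set per screening run, cut at about 16% in these data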;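 also: 0% = DMSO with IFN-gamma and 100% = nifuroxazide control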
STAT3 act-2 – confirmation of STAT3 signaling activators. shares compounds with STAT3 act-1. U3A STAT3-luciferase reporter, IL-6 potentiation, luminescence; U3A cells lack STAT1; 100 means same as IL-6 alone. potentiation (% of control), % at 5.7 µM. 1,200 tested, 64% active;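 active = percent activation of the STAT3 luciferase reporter above a set limit taken from the earlier primary screen, cut at about 130% in these data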;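 also: 0% = background signal of medium plus substrate and 100% = median of IL-6 with DMSO wells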
NFkB act 2 – counter-screen for STAT3 activators: NF-kappaB activation | shares compounds with STAT3 act-1 | human cells, NF-kappaB reporter activation | activation (% of control), % at 5.7 µM | 1,200 tested, 11% active; in the data active = activation above about 120%;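 also: reporter induced by TNF-alpha stimulation; 100% = median of stimulated DMSO wells and 0% = no signal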
STAT1 act – STAT1 activation in STAT3 activator counter-screen | shares compounds with STAT3 act-1 | NIH 3T3 STAT1-luciferase reporter, IFN-gamma, luminescence | activation (% of control), % at 5.7 µM | 1,200 tested, 13% active;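 active = activation above the solvent-only control well mean plus 3 SD, set per screening run, cut at about 120% in these data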;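 also: 100% = IFN-gamma with DMSO median signal so 100% means no change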
Starred values were filed as active, the others as inactive; . = no result given. Shown are actives, neighbours in structure and some others; about 1.8% of the full set was active somewhere.

SMILES	STAT1 blocker	STAT3 inh-1	STAT3 act-1	PERK inhibitor	STAT3 act-2	NFkB act 2	STAT1 act	others
O=C1NC(Cc2ccccc2)C(=O)N1Cc1cc([N+](=O)[O-])cc2c1OCOC2 (stereo not given)	3	4	103	0	.	.	.
COC(=O)c1sc(NC(=O)c2cc3c(s2)CCCC3)nc1C	-59	21	85	-1	.	.	.
N#Cc1c(C(F)(F)F)cc(C2CC2)nc1N1CCCC1	11	-59	148*	0	122	101	98
COc1ccc(S(=O)(=O)Nc2c(C(=O)O)[nH]c3ccccc23)cc1OC	-1	-42	141*	0	165*	110	100
COc1cc2c(cc1NC(=O)C(C)OC(=O)c1ccc(S(=O)(=O)Nc3ccccc3Cl)cc1)oc1ccccc12 (stereo not given)	-4	-41	141*	1	128	106	104
CC(=O)NCCC(=O)N1CCc2c([nH]c3ccccc23)C1c1cccc(C)c1 (stereo not given)	-6	-50	147*	0	144*	106	114
COc1ccc(S(=O)(=O)Nc2nc3ccccc3s2)cc1OC	-2	-56	154*	0	142*	100	94
COc1ccc(-n2nc(C(=O)NCC(=O)Nc3ccccn3)c3ccccc3c2=O)cc1Cl	-4	-1	105	-1	.	.	.
Cc1ccc(N2C(=O)CC(c3c[nH]c4ccccc34)C2=O)cc1 (stereo not given)	3	6	96	0	.	.	.
CCC(=O)NCCNc1nc2cc(C)cc(C)c2cc1C#N	2	24	84	-1	.	.	.
Cc1noc(C)c1C1(O)CCCCCCCCCCC1	0	-1	103	0	.	.	.
COc1ccc(C(=O)Nc2ccc3oc(Cc4ccc(Cl)cc4)nc3c2)cc1OC	9	51*	63	-1	.	.	.	STAT3 inh-2=45*;NFkB inh 2=8;STAT1 inh 2=3
COc1ccc2c(=O)c(-c3ccc4c(c3)OCO4)coc2c1	-70	55*	52	2	.	.	.	STAT3 inh-2=26;NFkB inh 2=-12;STAT1 inh 2=-104
CN(C)S(=O)(=O)c1ccc(C(=O)Nc2nc(-c3cccs3)cs2)cc1	12	53*	61	1	.	.	.	STAT3 inh-2=44*;NFkB inh 2=7;STAT1 inh 2=6
Cc1ccc(C)c(NC2=NS(=O)(=O)c3ccccc32)c1	2	-1	103	1	.	.	.
O=C1C(=O)N(Cc2cccnc2)C(c2ccccn2)/C1=C(/O)c1ccc(Br)cc1 (stereo not given)	1	2	101	0	.	.	.
Cc1cc(NC(=O)C(C)C)n(-c2nc3ccccc3s2)n1	-24	-40	143*	0	163*	116	117
Cc1nc2sc3c(c2c(=O)[nH]1)CCC3	-7	9	98	0	.	.	.
c1ccc2sc(-c3ccc4c(c3)OCO4)nc2c1	4	70*	41	0	.	.	.	STAT3 inh-2=25;NFkB inh 2=7;STAT1 inh 2=-68
O=c1c2ccccc2ncn1Cc1nc2ccccc2s1	5	-8	112	0	.	.	.
Cc1ccc2c(c1)C(N1CCCC1=O)CC(c1ccco1)N2 (stereo not given)	18	70*	43	0	.	.	.	STAT3 inh-2=38;NFkB inh 2=-2;STAT1 inh 2=-41
O=c1c2ccccc2nc2c3ccccc3cnn12	-37	19	87	0	.	.	.
CCOC(=O)CS(=O)(=O)c1ccccc1	-5	-3	105	2	.	.	.
